In ChEMBL document CHEMBL4334422, “Toxicities and beneficial protection of H2S donors based on nonsteroidal anti-inflammatory drugs” (Medchemcomm, 2019):
Activity calls are given as the source filed them. The rule behind the calls is not given here.

Legend:
Rattus norvegicus [1] = assay: Antihypertensive activity in spontaneously hypertensive Wistar kyoto rat assessed as reduction in systolic arterial pressure at 10 mg/kg, ip administered for 6 hrs and measured every 30 mins post treatment by tail-cuff method; assay type: functional
Summary of the method: (§1)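 Male SHRs (8 weeks, 300 ± 25 g; 6 per group), given compound intraperitoneally once daily at 8 am in 0.5% (w/v) sodium carboxymethyl cellulose/DMSO 3/1 (v/v), 2 mL·kg⁻¹. Vehicle-treated SHR and WKY controls. SBP, DBP and heart rate were measured by tail-cuff on awake, restrained rats before dosing, then every 30 min for 6 h. Values are mean ± SD of four independent experiments.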

Rattus norvegicus [2] = assay: Antihypertensive activity in spontaneously hypertensive Wistar kyoto rat assessed as reduction in diastolic arterial pressure at 10 mg/kg, ip administered for 6 hrs and measured every 30 mins post treatment by tail-cuff method; assay type: functional; summary of the method: as §1
H9c2 [3] = assay: Cytotoxicity against rat H9c2 cells assessed as reduction in cell viability at 10 to 80 uM incubated for 24 hrs; assay type: cell-based; settings: h9c2, 24 h
Summary of the method: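 Rat cardiac H9c2 cells were grown in DMEM with 10% FBS and penicillin/streptomycin at 37 °C and 5% CO₂. They were seeded at 5×10⁴ cells/mL and allowed to adhere for 8 h. Cells were exposed to 10, 40 or 80 µM compound for 24 h, and survival was compared with untreated cells.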

H9c2 [4] = assay: Cytoprotective activity against H2O2-induced toxicity in rat H9c2 cells assessed as increase in cell repair at 10 to 80 uM pretreated with compound followed by H2O2 addition and measured after 1 to 8 hrs by giemsa staining based microscopic method; assay type: functional
Summary of the method: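 H9c2 cells were injured with H₂O₂ (400 µM) for 1, 4 or 8 h to give light, medium and heavy damage, in the presence of compound at 10–80 µM. Acetaminophen or ibuprofen served as controls. Viability was measured as mean ± SD of three experiments. SOD and MDA contents were measured as mean ± SD of four experiments. Morphology was assessed by Giemsa staining under light microscopy.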

Rattus norvegicus [5] = assay: Cardioprotective activity in SHR rat assessed as ventricular pumping dysfunction at 10 mg/kg, ip administered for 14 days by TEM analysis; assay type: functional, organism-based
Summary of the method: (§2)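 SHRs were given 10 mg·kg⁻¹ intraperitoneally per day for 14 consecutive days, with an ibuprofen comparator and a normal control. Myocardial tissue was then removed. Sections were HE-stained for light microscopy and also examined by transmission electron microscopy at 6000, 10000 and 20000-fold.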

[6] = Cardiotoxicity in SHR rat assessed as appearance of myocardial interstitial collagen fibers at 10 mg/kg, ip administered for 14 days by H and E staining based microscopic assay; assay type: toxicity, organism-based; settings: in vivo, 336 h; summary of the method: as §2
[7] = Cardiotoxicity in SHR rat assessed as collagen fibers stained in interstitium at 10 mg/kg, ip administered for 14 days by H and E staining based microscopic assay; assay type: toxicity, organism-based; settings: in vivo, 336 h; summary of the method: as §2
Rattus norvegicus [8] = assay: Cardioprotective activity in SHR rat assessed as swollen myocardial interstitial vascular at 10 mg/kg, ip administered for 14 days by TEM analysis; assay type: functional, organism-based; summary of the method: as §2
[9] = Cardiotoxicity in SHR rat assessed as neatly arranged myocardial fibers at 10 mg/kg, ip administered for 14 days by H and E staining based microscopic assay; assay type: toxicity, organism-based; settings: in vivo, 336 h; summary of the method: as §2
[10] = Toxicity in Wistar kyoto rat assessed as swollen gastric mucosal cells at 6.1 mg/kg, ip administered for 14 days by H and E staining based optical microscopic method; assay type: organism-based; settings: in vivo, 336 h
Summary of the method: (§3)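 WKY rats, 3 per group, were dosed for 14 days, with the compound at 10 mg/kg per dose and the ibuprofen comparator at 6.1 mg/kg. Rats were anaesthetised with ether and killed by cervical dislocation. Stomach and intestine were sectioned at 5-10 µm, stained with haematoxylin and eosin, and examined by optical microscopy.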

Rattus norvegicus [11] = assay: Cardioprotective activity in SHR rat assessed as myocardial contraction band formation at 10 mg/kg, ip administered for 14 days by TEM analysis; assay type: functional, organism-based; summary of the method: as §2
Rattus norvegicus [12] = assay: Cardioprotective activity in SHR rat assessed as loosen myocardial fibers at 10 mg/kg, ip administered for 14 days by TEM analysis; assay type: functional, organism-based; summary of the method: as §2
[13] = Toxicity in Wistar kyoto rat assessed as hyperemia in intestinal mucosa at 6.1 mg/kg, ip administered for 14 days by H and E staining based optical microscopic method; assay type: organism-based; settings: in vivo, 336 h; summary of the method: as §3
[14] = Cardiotoxicity in SHR rat assessed as coarser myocardial fiber formation at 10 mg/kg, ip administered for 14 days by H and E staining based microscopic assay; assay type: toxicity, organism-based; settings: in vivo, 336 h; summary of the method: as §2
[15] = Toxicity in Wistar kyoto rat assessed as inflammatory cell infiltration in gastric mucosa at 6.1 mg/kg, ip administered for 14 days by H and E staining based optical microscopic method; assay type: organism-based; settings: in vivo, 336 h; summary of the method: as §3
[16] = Cardiotoxicity in SHR rat assessed as reduction in muscle bundle gaps at 10 mg/kg, ip administered for 14 days by H and E staining based microscopic assay; assay type: toxicity, organism-based; settings: in vivo, 336 h; summary of the method: as §2
[17] = Toxicity in Wistar kyoto rat assessed as intestinal mucosal edema at 6.1 mg/kg, ip administered for 14 days by H and E staining based optical microscopic method; assay type: organism-based; settings: in vivo, 336 h; summary of the method: as §3
Rattus norvegicus [18] = assay: Cardioprotective activity in SHR rat assessed as swollen myocardial mitochondria at 10 mg/kg, ip administered for 14 days by TEM analysis; assay type: functional, organism-based; summary of the method: as §2
[19] = Toxicity in Wistar kyoto rat assessed as hyperemia in gastrointestinal tissue at 6.1 mg/kg, ip administered for 14 days by H and E staining based optical microscopic method; assay type: organism-based; settings: in vivo, 336 h
Summary of the method: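 WKY rats (3 per group) were dosed for 14 days with ibuprofen at 6.1 mg·kg⁻¹ per day or test compound at 10 mg·kg⁻¹. Rats were killed by cervical dislocation after ether anaesthesia. Stomach and intestine were cut into 5–10 µm sections, HE-stained and examined by optical microscopy.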

Rattus norvegicus [20] = assay: Cardioprotective activity in SHR rat assessed as myocardial disk dissociation at 10 mg/kg, ip administered for 14 days by TEM analysis; assay type: functional, organism-based; summary of the method: as §2
Rattus norvegicus [21] = assay: Cardioprotective activity in SHR rat assessed as myocardial fiber melting at 10 mg/kg, ip administered for 14 days by TEM analysis; assay type: functional, organism-based; summary of the method: as §2
Rattus norvegicus [22] = assay: Cardioprotective activity in SHR rat assessed as myocardial fibrous submucosal swelling at 10 mg/kg, ip administered for 14 days by TEM analysis; assay type: functional, organism-based; summary of the method: as §2
[23] = Toxicity in Wistar kyoto rat assessed as inflammatory cell infiltration in gastrointestinal tissue at 6.1 mg/kg, ip administered for 14 days by H and E staining based optical microscopic method; assay type: organism-based; settings: in vivo, 336 h; summary of the method: as §3
[24] = Cardiotoxicity in SHR rat assessed as increase in muscle bundle gaps at 10 mg/kg, ip administered for 14 days by H and E staining based microscopic assay; assay type: toxicity, organism-based; settings: in vivo, 336 h; summary of the method: as §2

With COC(=O)C1=C(C)NC(C)=C(C(=O)OC)C1c1ccccc1[N+](=O)[O-] the Activity (Rattus norvegicus [1]) was “inactive” and the Activity (Rattus norvegicus [2]) was “inactive”.

For CC(=O)Nc1ccc(O)cc1 [ACETAMINOPHEN], the Activity (H9c2 [3]) was “Non-Toxic” and the Activity (H9c2 [4]) was “Active”.

With CC(C)Cc1ccc(C(C)C(=O)O)cc1 (configuration not stated) [IBUPROFEN] the Activity (Rattus norvegicus [5]) was “Active”, the Activity [6] was “Active” and the Activity [7] was “Active”. The Activity (Rattus norvegicus [8]) was “Active”, the Activity [9] was “Non-Toxic” and the Activity (H9c2 [3]) was “Non-Toxic”. For the same compound, the Activity [10] was “Toxic”, the Activity (Rattus norvegicus [11]) was “Active” and the Activity (Rattus norvegicus [12]) was “Active”. For the same compound, the Activity [13] was “Toxic”, the Activity [14] was “Active” and the Activity [15] was “Toxic”. The Activity [16] was “Active”, the Activity [17] was “Toxic” and the Activity (Rattus norvegicus [18]) was “Active”. For the same compound, the Activity [19] was “Toxic”, the Activity (Rattus norvegicus [20]) was “Active” and the Activity (Rattus norvegicus [21]) was “Active”. The Activity (Rattus norvegicus [22]) was “Active”, the Activity [23] was “Toxic” and the Activity [24] was “Active”.

In the case of C[C@H](CS)C(=O)N1CCC[C@H]1C(=O)O, the Activity (Rattus norvegicus [1]) is reported as “inactive” and the Activity (Rattus norvegicus [2]) is reported as “inactive”.
